Most compounds without a hit are left out; they make up all but 3.1% or so of the library.
CTSL1 counter: blocks F. hepatica cathepsin L1 in PFM18AAP counter-screen; recombinant F. hepatica cathepsin L1, Z-Leu-Arg-MCA fluorescence; inhibition, % at 5.96 µM; 0.49% of 300,000 active; AID 1906;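 active means inhibition above the mean of all tested compounds plus 3 SD, set per screening campaign, cut at about 17% in these data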;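 further: 0% = plate median of test compound wells and 100% = 1 µM Z-Phe-Ala-diazomethylketone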
core dimer inh: blocks dimerization of HCV core protein; AID 1899; TR-FRET GST/Flag-core106 dimerization, 1536-well; inhibition, % at 5 µM; 0.33% of 300,000 active;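 active means inhibition above the mean of all tested compounds plus 3 SD, set per screening campaign, cut at about 45% in these data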
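test system = GST/Flag-tagged HCV core106 proteins | probe or stimulus = Eu donor and XL665 acceptor anti-tag antibodies | times = compound-protein-antibody incubation 4 h at 22.5 °C | signal = TR-FRET, excitation 340 nm, emission 617 and 671 nm | measure = percent inhibition of core106 dimerization signal | controls = wells lacking GST-core106 and wells with excess unlabelled core106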
PP1 counter: PP1-alpha (human) inhibition in PP5 counter-screen; P62136; purified PP1alpha, OMFP fluorescence; inhibition, % at 6.7 µM; 0.9% of 320,000 active; AID 2235;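 active means inhibition above the mean inhibition of all tested compounds plus 3 SD, computed separately for each screening campaign, cut at about 15% in these data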
Target sequence (P62136 whole entry, looked up): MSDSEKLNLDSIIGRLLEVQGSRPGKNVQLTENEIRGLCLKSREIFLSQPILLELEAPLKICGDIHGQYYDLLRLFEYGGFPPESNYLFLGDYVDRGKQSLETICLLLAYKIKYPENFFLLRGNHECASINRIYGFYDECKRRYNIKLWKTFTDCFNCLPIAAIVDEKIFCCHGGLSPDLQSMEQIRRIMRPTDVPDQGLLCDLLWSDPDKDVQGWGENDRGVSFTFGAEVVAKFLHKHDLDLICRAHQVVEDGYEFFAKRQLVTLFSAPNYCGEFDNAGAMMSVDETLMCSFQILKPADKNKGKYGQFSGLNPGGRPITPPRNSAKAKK
Myeloid diff MLP: promotes myeloid progenitor differentiation. ER-HoxA9 myeloid progenitors, lysozyme-GFP differentiation, flow cytometry. calls only at 10 µM. 1% of 360,000 active. AID 624256;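 active means normalized GFP-positive differentiation at or above the plate's own cutoff, the solvent-only control mean plus 3 SD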;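 further: cells exposed to compound for four days before flow analysis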
PP5 primary: blocks human protein phosphatase 5 activity; purified PP5c, OMFP substrate fluorescence; inhibition, % at 6.7 µM; 0.18% of 320,000 active; AID 1987;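 active means inhibition above the campaign's mean inhibition across all tested compounds plus 3 SD, cut at about 9.5% in these data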;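 further: 0% = DMSO only and 100% = 100 µM cantharidin control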
NadD block: inhibitors of Staphylococcus aureus NadD | 0.78% of 360,000 active | inhibition, % at 20 µM | purified NadD enzyme, colorimetric absorbance read-out | AID 602399; in the data active means inhibition above about 26%
NadD inh conf: confirmation of Staphylococcus aureus NadD inhibitors; shares compounds with NadD block; purified S. aureus NadD, colorimetric enzyme assay; inhibition, % at 20 µM; 13% of 2,000 active; in the data active means inhibition mostly above about 42%, no sharp cut-off; inactive means mostly below about 42%
* hit, by the source's call; i = inactive; ? = inconclusive; nt = no result given.

SMILES | CTSL1 counter | core dimer inh | PP1 counter | Myeloid diff MLP | PP5 primary | NadD block | NadD inh conf
CCn1cc(C(=O)NCC(C)C)c(=O)c2cc(F)c(N3CCN(C(=O)c4ccco4)CC3)cc21 | 3.6 | -1.2 | 1.6 | i | -2.9 | 2.4 | nt
COc1cccc(N(C(=O)Cn2nnc(-c3cccs3)n2)C(C(=O)NC2CCCCC2)c2ccncc2)c1 (stereo not drawn) | -1.4 | 2.9 | 1.8 | i | 5.3 | 32.6* | 4.9
O=C(Nc1ccccc1C(F)(F)F)NC1(C(=O)N2CCOCC2)CCCCC1 | nt | nt | nt | i | nt | 31.2* | 46.1
COC(=O)C[C@@H]1C=C[C@@H](NC(=O)C2CCC2)[C@@H](CO)O1 | nt | nt | nt | i | nt | nt | nt
O=C(Nc1ccc(Cl)cc1)c1nc[nH]c1C(=O)NCCN(CCNC(=O)c1[nH]cnc1C(=O)Nc1ccc(Cl)cc1)CCNC(=O)c1[nH]cnc1C(=O)Nc1ccc(Cl)cc1 | nt | nt | nt | i | nt | 56.6* | 2.9
C[C@H]1COc2c(N3CCN(C)CC3)c(F)cc3c(=O)c(C(=O)O)cn1c23 | -1.2 | 0.0 | -0.2 | i | 2.7 | 7.6 | nt
COc1ccc(Nc2nnc(SC(C(=O)Nc3ccc(OC)c(Cl)c3)c3ccccc3)s2)cc1 (stereo not drawn) | 1.2 | 40.1 | 3.4 | i | 4.5 | 32.1* | 47.5
O=C(Cn1c(=O)n(CCC(=O)N2CCCCC2)c(=O)c2sccc21)NCc1ccccc1 | 2.1 | -0.1 | 0.5 | i | -1.4 | -4.4 | nt
Cc1cc[n+]2cc(-c3cccc([N+](=O)[O-])c3)c(-c3cccc([N+](=O)[O-])c3)cc2c1 | 0.5 | 5.4 | 9.7 | i | 2.9 | 31.5* | 6.3
O=C(O)c1ccccc1C(=O)NCc1ccccc1 | -2.3 | -4.9 | 1.8 | i | 3.5 | -5.7 | nt
O=C(Nc1ccccc1)c1nc[nH]c1C(=O)NCCN(CCNC(=O)c1[nH]cnc1C(=O)Nc1ccccc1)CCNC(=O)c1[nH]cnc1C(=O)Nc1ccccc1 | nt | nt | nt | i | nt | 56.7* | 4.3
CCOC(=O)c1c2ccc(OCC(=O)NN)cc2n2ccccc12 | 2.8 | -16.1 | 6.1 | i | 0.3 | -2.7 | nt
COc1ccc(-c2nnc(Nc3nc4c(OC)cccc4s3)o2)cc1 | 2.4 | 11.9 | 3.7 | ? | 1.6 | 31.2* | 47.8
C#CCOCCOCCOCCNc1nc(N2CCN(C(=O)CCCCCCCCCCNC(=O)[C@@H](CCC(=O)O)n3cc(CCCCCN)nn3)CC2)nc(N2CCN(C(=O)CCCCCCCCCCNC(=O)[C@H](CO)n3cc(CCCSC)nn3)CC2)n1 | 1.0 | 1.8 | 2.7 | i | 2.8 | 47.6* | -7.0
CCCOc1cccc(NC(=O)c2c(-c3ccccc3)noc2C)c1 | 2.7 | 1.7 | 6.7 | i | -0.4 | -2.9 | nt
Cc1nc(N2CCN(c3ccccn3)CC2)c2c(C)c(C(=O)Nc3ccc(Br)cc3C)sc2n1 | 0.5 | 28.7 | 10.4 | i | -3.5 | 30.1* | 5.4
O=c1[nH]c(C(Cl)Cl)nc2sc3c(c12)CCN(Cc1ccccc1)C3 | 4.1 | 44.5 | 13.7 | i | 0.8 | 31.7* | 58.8*
CC(C)C[C@@H](CN1CCC[C@@H]1CN1C(=S)NC[C@@H]1Cc1ccc(O)cc1)N1C[C@H](Cc2ccc(O)cc2)N(CCc2ccccc2)C1=S | nt | nt | nt | i | nt | 39.7* | 27.8
COC(=O)CCC(=O)N1CCCC(N2CCN(c3ccc(OC)cc3)CC2)C1 (stereo not drawn) | 1.2 | -1.9 | 0.0 | i | -1.1 | 2.8 | nt
C(=NN=C(NN=Cc1cccs1)NN=Cc1cccs1)c1cccs1 | nt | nt | nt | i | nt | 10.2 | nt
COc1ccc2c(c1OC)C(=O)N1C2SC(C)(C)[C@H]1C(=O)NC1CC1 (stereo partly drawn) | -1.2 | -1.6 | -3.8 | i | 1.5 | -4.6 | nt
CCOC(=O)c1c2ccc(OCC(=O)N/N=C/c3ccc(C)cc3)cc2n2ccccc12 | -3.3 | 8.7 | -1.7 | i | -0.1 | 37.3* | 0.8
Cc1cccc(-n2nc3c(c2NC(=O)c2ccco2)CSC3)c1C | 0.9 | 49.4* | 13.1 | i | 1.1 | 43.7* | 72.6*
Cc1nc2ccccc2c(=O)n1/N=C/c1ccccc1OC(F)F | 3.6 | 2.0 | -1.4 | i | 5.5 | -4.0 | nt
COc1ccc(NC(=O)C2CC(=O)N(CCc3ccc(Cl)cc3)C2)cc1 (stereo not drawn) | 1.2 | 3.5 | -5.8 | i | 1.1 | -0.4 | nt
SMILES | CTSL1 counter | core dimer inh | PP1 counter | Myeloid diff MLP | PP5 primary | NadD block | NadD inh conf
CN(C(=O)COC(=O)c1cccs1)c1ccccc1 | nt | nt | nt | i | nt | 3.7 | nt
CCCC(C)C(=O)Nc1nc(C)c(-c2csc(Nc3cc(Cl)ccc3C)n2)s1 (stereo not drawn) | 1.3 | -85.3 | 11.8 | i | 2.4 | 28.5* | 12.8
Cc1nn(-c2ccc([N+](=O)[O-])cc2)c2c1C(c1cccc(Br)c1)N1C(=N2)C(=O)Nc2ccccc21 (stereo not drawn) | -0.6 | 24.6 | 2.4 | i | 0.5 | 31.5* | 12.7
Cc1ccc2cc(C#N)c(N3CCCC3)nc2c1C | -0.7 | 6.7 | 6.7 | i | 0.9 | 34.1* | 1.8
COCCCn1c2nc3ccccc3nc2c2c(=O)n(Cc3ccc(Cl)cc3)cnc21 | 1.6 | 8.5 | -3.1 | i | 0.9 | 2.6 | nt
C[C@@H]1CN([C@@H](C)CO)C(=O)CCCn2nncc2CO[C@H]1CN(C)Cc1cccnc1 | nt | nt | nt | i | nt | -3.0 | nt
O=C(c1ccc2n[nH]nc2c1)N1CCN(c2ccc(C(F)(F)F)cn2)CC1 | nt | nt | -1.0 | i | 0.4 | 3.2 | nt
O=C(CCC(=O)OCC(=O)c1ccc([N+](=O)[O-])cc1)Nc1ccccc1Cl | -12.4 | -0.3 | -0.8 | i | 0.3 | -4.2 | nt
Cc1cccc(C)c1NC(=O)CSc1n[nH]c(=O)n1C1CC1 | nt | nt | nt | i | nt | -3.2 | nt
Cc1ccc(OCC(=O)N(C)C2CCCCC2)c([N+](=O)[O-])n1 | nt | nt | nt | i | nt | 2.8 | nt
Cc1nn(Cc2noc(C(=O)NC3CCC(C)CC3)n2)c(C)c1Br (stereo not drawn) | -0.2 | -2.5 | -0.3 | i | -0.6 | 4.6 | nt
CCOC(=O)C1CCN(C(=O)c2cc(S(=O)(=O)N3CCOCC3)ccc2C)CC1 | nt | nt | -0.3 | i | 1.5 | -0.8 | nt

Screening results from PubChem.
